These results are taken from PMC4245150 (Organometallics, 2014).

A word on the IC50: it is the midpoint of a concentration-inhibition curve.

One assay deals with Caki-1. Nature of the assay: XTT cell viability assay, Caki-1. The format is cell-based, human. The gist of the method: (§1)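 Cells kept in RPMI-1640 with 10% FBS, 1% NEAA and PenStrep at 37 °C, 5% CO2. Seeded at 5000 cells/well in phenol-red-free, antibiotic-free RPMI (10% FBS, 2 mM L-glutamine) and grown 24 h. Test compound was dissolved in 1% DMSO, diluted in water and added at 0.1–200 μM final for 24 or 72 h. XTT was added at 0.3 mg/mL for 4 h, and A450 read. IC50 is the concentration halving proliferation against untreated cells, from ≥2 independent experiments in triplicate.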
A general note: Tetrazolium assays rely on reduction of a dye to a coloured formazan, in cell work by metabolically active cells.

In the next assay the test system is DU145. The experiment in a line: XTT cell viability assay, DU145. It is filed as cell-based, human. The gist of the method: as §1
The subject of another assay is UO31. The experiment in a line: XTT cell viability assay, UO31. It is filed as cell-based, human. The gist of the method: as §1
The next assay concerns PC3. Nature of the assay: XTT cell viability assay, PC3. The format is cell-based, human.
In the next assay the test system is HEK-293T. Nature of the assay: XTT cell viability assay, HEK-293T. It is filed as cell-based, human. The conditions noted are these: HEK-293T (nontumorigenic). The gist of the method: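 HEK-293 cells kept in DMEM with 10% FBS, 1% NEAA and PenStrep at 37 °C, 5% CO2. Seeded at 5000 cells/well in phenol-red-free, antibiotic-free DMEM (10% FBS, 2 mM L-glutamine) and grown 24 h. Test compound was dissolved in 1% DMSO, diluted in water and dosed at 0.1–200 μM final for 24 or 72 h. XTT was added at 0.3 mg/mL for 4 h, and A450 read. IC50 is the concentration halving proliferation against untreated cells, from ≥2 independent experiments in triplicate.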

In a further assay the test system is A498. The experiment in a line: XTT cell viability assay, A498. The format is cell-based, human.
In a further assay the test system is PKCι-par6. The note with it: PKCι-par6 in vitro; cited from earlier work.
For the next assay, the system named is plasmid (pBR322) DNA. Nature of the assay: electrophoresis mobility shift assay with plasmid DNA. The format is binding. The conditions noted are these: metal/DNAbp ratios 0.25-2.0, 37 °C, 20 h, pH 7.39. The gist of the method:
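pBR322 DNA (20 μg/mL) in 5 mM Tris/HCl, 50 mM NaClO4, pH 7.39 incubated with test compound ([…] metal complex/DNAbp) for 20 h at 37 °C in the dark; free DNA and cisplatin-treated DNA as controls. Samples run on 1% agarose gel, 1.5 h at 80 V in Tris-acetate/EDTA, stained 30 min with GelRed.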

The next assay concerns PI3 kinases. Nature of the assay: HotSpot kinase assay, lipid PI3 kinases. It is filed as biochemical. The note with it: IC50 values only plotted in Figure 8.
In another assay the test system is CT-DNA. The note with it: physiological pH / pH 7; cited from earlier work.
The next assay concerns panel of 30 kinases. Nature of the assay: HotSpot kinase assay, panel of 30 nonlipid kinases. The conditions noted are these: even at concentrations of 100 μM. The format is biochemical.

The structures appear in SMILES notation.

Turning to `COc1ccc(C[C]2([Ti+2][C]3(Cc4ccc(OC)cc4)C=CC=C3)C=CC=C2)cc1.[Cl-].[Cl-]` [Titanocene Y], the IC50 in the assay on Caki-1 (Caki-1, 24 h incubation) was greater than 200 µM; in the assay on Caki-1 (Caki-1, 72 h incubation), 29.4 ± 4.2 µM; in the assay on DU145 (DU145, 24 h incubation) it was greater than 200 µM; in the assay with DU145 (DU145, 72 h incubation), 55.2 ± 7.9 µM; with UO31 (UO31, 24 h incubation), greater than 200 µM; with UO31 (UO31, 72 h incubation), greater than 200 µM. Also, the IC50 in the assay with PC3 (PC3, 24 h incubation) is greater than 200 µM; in the assay with PC3 (PC3, 72 h incubation), 58.1 ± 11.2 µM; in the assay on HEK-293T (24 h incubation) it was greater than 200 µM; with HEK-293T (72 h incubation), greater than 200 µM; with A498 (A498, 24 h incubation), greater than 200 µM; with A498 (A498, 72 h incubation), greater than 29.6 µM.
For the compound `OC[C@H]1O[C@H]([S-])[C@H](O)[C@@H](O)[C@@H]1O.[Au+]` [aurothioglucose], the concentration for half-maximal inhibition (IC50) in the assay on PKCι-par6 was roughly 1 µM.
Consider `O=C(O)CC([S-])C(=O)O.[Au+]` (stereo not shown) [aurothiomalate], for which the IC50 in the assay with PKCι-par6 was roughly 1 µM.
Turning to `N.N.[Cl][Pt][Cl]` [cisplatin], the IC50 in the assay with Caki-1 (Caki-1, 24 h incubation) is 68.8 ± 0.14 µM; with Caki-1 (Caki-1, 72 h incubation) it was 29 ± 4.1 µM; in the assay with DU145 (DU145, 24 h incubation), 44.5 ± 0.33 µM; with DU145 (DU145, 72 h incubation), 12.1 ± 3.9 µM; in the assay on UO31 (UO31, 24 h incubation), greater than 100 µM; with UO31 (UO31, 72 h incubation), 8.9 ± 2.7 µM. The 50% inhibitory concentration (IC50) with PC3 (PC3, 24 h incubation) came out at 92 ± 18 µM; in the assay on PC3 (PC3, 72 h incubation) it was 14 ± 2.3 µM; in the assay with HEK-293T (24 h incubation) it was 64.4 ± 7.9 µM; in the assay with HEK-293T (72 h incubation) it was 3.2 ± 0.13 µM; in the assay on A498 (A498, 24 h incubation) it was 74.7 ± 6 µM; in the assay with A498 (A498, 72 h incubation) it was 37.2 ± 4.6 µM. Further, the “effect on electrophoretic mobility of plasmid forms” value in the assay on plasmid (pBR322) DNA was “decrease in mobility of the CCC form and an increase in mobility of the OC form”.
Turning to `O=C(O)C[P+]([Au-][Cl])(c1ccccc1)c1ccccc1` [compound 6, [HOC(O)CH2PPh2AuCl]], the IC50 in the assay on Caki-1 (Caki-1, 24 h incubation) is 33.8 ± 2.1 µM; with Caki-1 (Caki-1, 72 h incubation), 23 ± 4.1 µM; in the assay with DU145 (DU145, 24 h incubation), 34.7 ± 1.8 µM; in the assay with DU145 (DU145, 72 h incubation), 31.3 ± 3.1 µM; in the assay on UO31 (UO31, 24 h incubation) it was 27.3 ± 2.7 µM; with UO31 (UO31, 72 h incubation), 5.2 ± 1.6 µM. In addition, the IC50 is 38.2 ± 2.2 µM with PC3 (PC3, 24 h incubation); 30.2 ± 4.2 µM in the assay with PC3 (PC3, 72 h incubation); 36.5 ± 3.3 µM in the assay on HEK-293T (24 h incubation); 9.7 ± 2.5 µM with HEK-293T (72 h incubation); 58 ± 11 µM in the assay on A498 (A498, 24 h incubation); 43 ± 4.9 µM in the assay with A498 (A498, 72 h incubation). The “effect on electrophoretic mobility of plasmid forms” value in the assay on plasmid (pBR322) DNA is reported as “does not affect the mobility of the faster-running supercoiled form”.
For the compound `[Cl-].[Cl-].[Ti+4].c1cc[cH-]c1.c1cc[cH-]c1` [titanocene dichloride], the IC50 is greater than 200 µM in the assay on Caki-1 (Caki-1, 24 h incubation); greater than 200 µM in the assay with Caki-1 (Caki-1, 72 h incubation); greater than 200 µM in the assay on DU145 (DU145, 24 h incubation); greater than 200 µM with DU145 (DU145, 72 h incubation); greater than 200 µM in the assay with UO31 (UO31, 24 h incubation); greater than 200 µM with UO31 (UO31, 72 h incubation). Moreover, the half-inhibitory concentration (IC50) in the assay with PC3 (PC3, 24 h incubation) was greater than 200 µM; in the assay with PC3 (PC3, 72 h incubation), greater than 200 µM; in the assay on HEK-293T (24 h incubation), greater than 200 µM; in the assay with HEK-293T (72 h incubation) it was greater than 200 µM; in the assay with A498 (A498, 24 h incubation), greater than 200 µM; in the assay with A498 (A498, 72 h incubation) it was greater than 200 µM. Besides, the “inhibition of PI3 kinase family” value in the assay on PI3 kinases is “inhibits exclusively protein kinases of the PI3 kinase family at nanomolar concentrations”. For the same compound, the “interaction with CT-DNA” value with CT-DNA is “does not interact with CT-DNA”. Further, the “inhibition of enzymatic activity of 30 kinases” value in the assay on panel of 30 kinases was “did not inhibit the enzymatic activity to levels of 50% or below”.
